The test system of assay [1] is NIH3T3. Put plainly: Cytoprotective activity against UV-induced apoptosis in mouse NIH/3T3 cells assessed as late apoptotic cells at 10 uM preincubated for 20 hrs followed by UV irradiation for 5 mins and measured after 24 hrs by flow cytometric analysis (reference value: 6.4%). The assay is classed as functional.
For assay [2], the target named is T1, Sphingomyelin phosphodiesterase (Mus musculus) (UniProt Q04519).
T1 sequence (whole entry): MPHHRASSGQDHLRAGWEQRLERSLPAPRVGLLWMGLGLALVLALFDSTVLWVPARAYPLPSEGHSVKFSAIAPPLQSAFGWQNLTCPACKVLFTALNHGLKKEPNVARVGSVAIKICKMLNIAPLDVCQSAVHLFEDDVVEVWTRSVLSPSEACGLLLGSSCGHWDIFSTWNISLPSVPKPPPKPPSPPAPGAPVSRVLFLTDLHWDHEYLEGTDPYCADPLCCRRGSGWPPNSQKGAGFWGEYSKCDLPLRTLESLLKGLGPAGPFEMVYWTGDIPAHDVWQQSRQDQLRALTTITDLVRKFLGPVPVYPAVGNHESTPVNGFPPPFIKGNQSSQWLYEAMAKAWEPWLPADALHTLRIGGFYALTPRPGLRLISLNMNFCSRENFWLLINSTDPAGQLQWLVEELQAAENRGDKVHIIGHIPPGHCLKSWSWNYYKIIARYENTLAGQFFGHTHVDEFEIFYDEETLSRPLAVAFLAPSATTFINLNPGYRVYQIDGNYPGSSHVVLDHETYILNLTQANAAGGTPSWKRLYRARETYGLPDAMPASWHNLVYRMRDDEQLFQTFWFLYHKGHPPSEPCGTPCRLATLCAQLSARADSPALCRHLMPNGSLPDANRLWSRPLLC
Description: Inhibition of acid sphingomyelinase in mouse NIH/3T3 cells assessed as decrease in ceramide levels after 20 hrs by LC-MS/MS analysis. The assay is classed as cell-based. The gist of the method: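 NIH3T3 cells in DMEM with 10% FBS, 37 °C, 5% CO₂; at 90% confluence given fresh medium plus inhibitor (5, 10, 20 µM) for 20 h; total ceramides and sphingomyelin quantified by LC-MS-MS versus untreated control; mean ± SD of three independent experiments, Student's t-test.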

Assay [3] concerns NIH3T3. Put plainly: Cytoprotective activity against UV-induced apoptosis in mouse NIH/3T3 cells assessed as early apoptotic cells at 10 uM preincubated for 20 hrs followed by UV irradiation for 5 mins and measured after 24 hrs by flow cytometric analysis (reference value: 79.5%). The assay is classed as functional.
For assay [4], the system named is NIH3T3. Description: Cytoprotective activity against UV-induced apoptosis in mouse NIH/3T3 cells assessed as early apoptotic cells at 20 uM preincubated for 20 hrs followed by UV irradiation for 5 mins and measured after 24 hrs by flow cytometric analysis (reference value: 79.5%). The assay is classed as functional.
For assay [5], the system named is NIH3T3. Description: Cytoprotective activity against UV-induced apoptosis in mouse NIH/3T3 cells assessed as late apoptotic cells at 40 uM preincubated for 20 hrs followed by UV irradiation for 5 mins and measured after 24 hrs by flow cytometric analysis (reference value: 6.4%). The assay is classed as functional.
For assay [6], the system named is NIH3T3. Description: Cytoprotective activity against UV-induced apoptosis in mouse NIH/3T3 cells assessed as necrotic cells preincubated for 20 hrs followed by UV irradiation for 5 mins and measured after 24 hrs by flow cytometric analysis. The assay is classed as functional, cell-based. The gist of the method: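 NIH3T3 cells grown in DMEM plus 10% FBS at 37 °C and 5% CO₂, seeded in 6-well plates and left overnight. Inhibitor (0–60 µM, DMSO solvent) added for 20 h. Medium replaced, then UV at peak 315 nm, 0.29 mW/cm² for 5 min. Cells kept with inhibitor 24 h more before flow cytometry by quadrant regions. Untreated, unirradiated cells served as control. Three independent experiments.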

Consider `CCCCCCCCCCOc1cc(C(=O)NO)ccc1OC`, for which the Activity is 11% with NIH3T3 [1]; 42.1% with NIH3T3 [3]; 36.8% with NIH3T3 [4]; 7.9% with NIH3T3 [5]; “Dose-dependent effect” in the assay with NIH3T3 [6]. Moreover, the inhibition entry in assay [2] was “Dose-dependent effect”.

These data come from ChEMBL document CHEMBL4152204, “Discovery of N-hydroxy-3-alkoxybenzamides as direct acid sphingomyelinase inhibitors using a ligand-based pharmacophore model” (Eur J Med Chem, 2018).
